MT stabilize HCS – microtubule stabilization, imaging screen. hit rate 0.83% among 200,000. % tubulin-high responders, % at 10 µM. HeLa tubulin immunostaining HCS, 24 h; share of cells brighter than vehicle mean+2SD. AID 2205;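 active means plate Z-score above 3 for both tubulin-high and condensed-nucleus cell shares, with cell loss under 80%, at 10 µM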;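 further: anti alpha tubulin signal scored within the nucleus-defined area of each cell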
IEC-6 tox – counter-screen for KLF5 inhibitors: cytotoxicity in IEC-6 cells; IEC-6 cytotoxicity, luminescence viability; inhibition, % at 5 µM; hit rate 0.78% among 290,000; AID 1825; in the data active means inhibition above about 22%
b-catenin transl – modulators of beta-catenin nuclear translocation. hit rate 0.3% among 190,000. nuclear translocation activity, % at 5 µM. HeLa beta-catenin nuclear translocation, immunofluorescence imaging. AID 1665;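 active means nuclear translocation activity above 50% at 5 µM, with a well cell count of 50 or more; inconclusive means wells under 50 cells across six images, flagged as toxic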;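 further: per-cell ratio of nuclear to cytoplasmic median beta-catenin stain intensity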
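System: HeLa cells, endogenous beta-catenin; compound dosing: 5 µM primary single dose, 0.1% DMSO, 0.02–20 µM confirmation series; incubation: 24 h compound exposure at 37°C, 5% CO2; signal: beta-catenin immunofluorescence imaging with DAPI; evaluation: % activation, nuclear-to-cytoplasmic median beta-catenin signal ratio per cell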
BaF3 parental – counter-screen for JAK2V617F inhibitors: parental Ba/F3 viability inhibitors; AID 1486; inhibition, % at 5.6 µM; hit rate 1.1% among 220,000; CellTiter-Glo ATP luminescence;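 active means inhibition above a per-campaign cutoff, the mean inhibition of all tested compounds plus 3 SD, cut at about 27% in these data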
KLF5 inhibitor – suppresses KLF5 promoter-driven expression; DLD-1 KLF5 promoter-luciferase reporter, luminescence; inhibition, % at 5 µM; hit rate 0.23% among 290,000; AID 1700;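 active means inhibition above a per-plate limit of that plate's mean compound inhibition plus 3 SD, cut at about 60% in these data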;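 further: higher means less KLF5 promoter-driven luciferase light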
Ba/F3 V617F tox – loss of viability in JAK2V617F-driven Ba/F3 cells. inhibition, % at 5.6 µM. Ba/F3 EpoR-JAK2V617F viability, ATP luminescence. hit rate 1.1% among 220,000. AID 1446;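 active means inhibition above the campaign mean plus 3 SD over all tested compounds, cut at about 24% in these data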;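 further: cytokine-independent growth of Ba/F3 cells driven by EpoR plus mutant JAK2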
Of the large screens only hits and unclear results are named; the others gave an inactive call. Sampled rows, rich in hits. Any-hit rate of the full collection: about 2.1%.

COc1cccc(/C=N/NC(=O)c2csc(-n3nc(C)cc3C(F)(F)F)n2)c1	MT stabilize HCS 43
Cc1cc(/C=C\c2ccccc2)nc2ccccc12	none
CNC(=O)CN(c1ccc(Oc2ccccc2)cc1)S(=O)(=O)c1ccc(C)cc1	none (no result: MT stabilize HCS, b-catenin transl, BaF3 parental, Ba/F3 V617F tox)
CCC(Oc1ccccc1)C(=O)Nc1ccccn1 (configuration not stated)	BaF3 parental 88.7
O=C(/C(=C/c1ccc(Cl)cc1)c1nc2ccccc2[nH]1)c1cccs1	MT stabilize HCS 28
Cc1cc(NC(=O)CSc2nc(CC(C)(C)C)nc3c2c(=O)n(C)c(=O)n3C)no1	none
CCCCN(CCCC)C(=O)c1cc2ccccc2c(=O)o1	BaF3 parental 37
C#CC(=O)N(c1cccc(OC)c1)C(C(=O)NC1CCCC1)c1cccs1 (configuration not stated)	IEC-6 tox 100, b-catenin transl inconclusive, BaF3 parental 80, Ba/F3 V617F tox 101
O=S(=O)(c1cc(Cl)ccc1Cl)N1CCc2ccccc21	none (no result: MT stabilize HCS, b-catenin transl, BaF3 parental, Ba/F3 V617F tox)
Cc1cccc(Nc2nc(N)nc(CN3CCN(c4ccc(F)cc4)CC3)n2)c1	none
CC(=C\C(=O)O)/C(=C\c1cccc2ccccc12)C(=O)O	none (no result: MT stabilize HCS)
N#CCSc1nnc(Nc2ccccc2)s1	none
CN(C)CCCNC(=O)c1ccc(-c2nc(-c3ccc(Cl)cc3)cs2)cc1	BaF3 parental 46, Ba/F3 V617F tox 101
CCN(CC)c1ccc(/C=N/NC(=O)c2ccc(Br)o2)cc1	MT stabilize HCS 33 (no result: b-catenin transl)
Oc1ccccc1OCC(O)c1ccccc1 (configuration not stated)	none (no result: MT stabilize HCS, b-catenin transl, BaF3 parental, Ba/F3 V617F tox)
COc1ccc(NC(=O)COC(=O)c2ccc(S(=O)(=O)N(C)c3ccccc3OC)cc2)c(OC)c1	MT stabilize HCS 18.1
CCCCCc1ccc(-c2ccc(/C=C/C(=O)O)cc2)nc1	none
O=C(C1CC1)N1CCC(c2nc(-c3ccc(S(=O)(=O)NCC4CCCO4)cc3)no2)CC1 (configuration not stated)	BaF3 parental 35
COc1cc(C(CC(=O)Nc2cccc(C)n2)N2Cc3ccccc3C2=O)cc(OC)c1OC (configuration not stated)	none (no result: MT stabilize HCS, b-catenin transl, BaF3 parental, Ba/F3 V617F tox)
N#Cc1nc(Cl)c(Cl)c(NN)c1Cl	none (no result: MT stabilize HCS)
CCc1cc(C(=O)N2CCCC(CCC(=O)N3CCN(c4ccccn4)CC3)C2)no1 (configuration not stated)	none
COc1cccc(Nc2nc(N)nc(CCl)n2)c1	none (no result: MT stabilize HCS)
O=C(O)CCC(=O)NNc1nc2ccccc2nc1-c1ccccc1	BaF3 parental 90
COc1ccccc1N1CCN(c2ccc([N+](=O)[O-])cc2Cl)CC1	MT stabilize HCS 21
CC(=O)c1ccc(OCc2cc(C(=O)N(C)CCOc3ccc(C)cc3)no2)cc1	none (no result: MT stabilize HCS, b-catenin transl, BaF3 parental, Ba/F3 V617F tox)
CC1(C(=O)N/N=C/c2ccccc2)CC1(Cl)Cl (configuration not stated)	none (no result: MT stabilize HCS, b-catenin transl, BaF3 parental, Ba/F3 V617F tox)
COc1ccc(-c2nc(NC(=O)CCNC(=O)c3ccco3)sc2C)cc1	BaF3 parental 28
CCCCCCCCn1cnc2c(N)c(C)c(C)cc21	BaF3 parental 60, Ba/F3 V617F tox 76 (no result: b-catenin transl)
CCOC(=O)CC1(NC(=O)c2cc(COc3cccc(OC)c3)on2)CCCCC1	none (no result: MT stabilize HCS, b-catenin transl, BaF3 parental, Ba/F3 V617F tox)
CCCCN(C(=O)Cn1ncc(Cl)c(Cl)c1=O)c1c(N)n(CC(C)C)c(=O)[nH]c1=O	none (no result: MT stabilize HCS)
CCC(=O)N(C1=C(NC(C)C)C(=O)c2ccccc2C1=O)C(C)C	none
CCOc1cccc2cc(-c3cn4cc(C)ccc4n3)c(=O)oc12	MT stabilize HCS 42
Cc1onc(-c2ccccc2Cl)c1C(=O)N(C)Cc1ccccc1	none (no result: MT stabilize HCS, b-catenin transl, BaF3 parental, Ba/F3 V617F tox)
CC(=O)N1CCN(c2ccccc2NC(=O)c2ccc(C#N)cc2F)CC1	BaF3 parental 90
C#CC[N+](C)(C)CCCCCCCCCCCC	BaF3 parental 76, Ba/F3 V617F tox 80
COc1cc(C2CC(=O)OC3=C2C(=O)CC(C)(C)C3)cc(OC)c1OC (configuration not stated)	none
O=C(Nc1ccccc1N(C(=O)c1ccco1)S(=O)(=O)c1cccs1)c1ccco1	MT stabilize HCS 11 (no result: b-catenin transl)
COc1ccccc1-n1c(SCC(=O)N2CCCC2)nc2cccnc21	none
O=C1OC(/C(=C\Nc2ccc(F)cc2F)[N+](=O)[O-])c2ccccc21 (configuration not stated)	none
O=C(N/N=C/c1ccc2c(c1)OCO2)c1sc2cccc(Cl)c2c1Cl	MT stabilize HCS 22
CCCOc1ccccc1C1CC(=O)NC(C)=C1C(=O)OCC(C)C (configuration not stated)	none
COc1ccccc1N=C1SC(C(=O)Nc2cccc(Cl)c2Cl)C(N)=C1C(N)=O (configuration not stated)	b-catenin transl 62.4 (no result: MT stabilize HCS)
COc1ccc(O)c(C(=O)c2cnn(-c3ccccn3)c2)c1	none
Cc1cc(C)c(NC(=O)CSc2nnc(CN3CCOCC3)n2C)c(C)c1	none (no result: MT stabilize HCS, b-catenin transl, BaF3 parental, Ba/F3 V617F tox)
C=CCn1c(NCCc2ccccc2)nc2c1c(=O)n(C)c(=O)n2C	BaF3 parental 31 (no result: b-catenin transl)
CCOC(=O)c1c(C)[nH]c(C(=O)NNC(=O)c2ccccc2)c1C	none
CC1=CC(C)C2COC(c3ccc[n+](C)c3)C1C2C (configuration not stated)	BaF3 parental 40, Ba/F3 V617F tox 35
O=C(NCCN1C(=O)S/C(=C\c2ccc(OC(F)F)cc2)C1=O)c1cnccn1	MT stabilize HCS 34, b-catenin transl 68
CCN(CC)S(=O)(=O)c1ccc2[nH]c(=O)c3ccccc3c2c1	none (no result: MT stabilize HCS, b-catenin transl, BaF3 parental, Ba/F3 V617F tox)
O=C(/C=C/c1cccc([N+](=O)[O-])c1)Nc1ccc(Cl)cn1	MT stabilize HCS 10.1
CCOC(=O)c1c(C)[nH]c(C(=O)N/N=C/c2cccc(OC)c2)c1C	MT stabilize HCS 20
CC(C)C(C(=O)Nc1ccc(N2CCOCC2)cc1)N1C(=O)c2ccccc2C1=O (configuration not stated)	BaF3 parental 60
O=S(=O)(Nc1cc(Sc2cccc3cccnc23)c(O)c2ccccc12)c1ccc(F)cc1	IEC-6 tox 51
Cc1ccc(-c2cc(=O)c3cc(F)ccc3[nH]2)cc1	none (no result: b-catenin transl)
C/C(CC(=O)NCc1ccco1)=N\NC(=O)COc1ccc(Cl)cc1Cl	b-catenin transl 59
COc1cc(NC(=O)Cn2ncc(Cl)c(Cl)c2=O)c(C)cc1[N+](=O)[O-]	BaF3 parental 73, Ba/F3 V617F tox 74
COCc1cc(C)n(CC(=O)OC)c(=O)c1C#N	none
CCCCSc1nnc(-c2ccc(NC(C)=O)cc2)n1C	none
O=C1/C(=C/c2ccncc2)CCc2ccccc21	none (no result: MT stabilize HCS)
CCC(CC)C1C(C#N)=C(N)Oc2n[nH]c(C)c21 (configuration not stated)	BaF3 parental 92
CCOc1cc(N2CCOCC2)c(OCC)cc1NC(=O)COC(=O)c1cccc2ccccc12	none
COc1cc(CNc2nc(C)c([N+](=O)[O-])c(C)c2C#N)cc(OC)c1OC	none
COc1ccc(NC(=O)C2(S(=O)(=O)c3ccc(C)cc3)CC2)cc1	none (no result: MT stabilize HCS, b-catenin transl, BaF3 parental, Ba/F3 V617F tox)
COc1ccc(NC(=O)c2cn(-c3ccccc3)nc2-c2ccncc2)cc1	none
Cc1ccccc1CN1CCN(CC2CC2)CC1CCO (configuration not stated)	none (no result: MT stabilize HCS, b-catenin transl, BaF3 parental, Ba/F3 V617F tox)
Cn1c(Oc2ccc(Cl)c3cccnc23)nc2c1c(=O)n(Cc1ccccc1Cl)c(=O)n2C	BaF3 parental 94
Cc1ccc(C(=O)CSc2nnc(-c3cccnc3)n2N)cc1	MT stabilize HCS 30
